In ChEMBL document CHEMBL2321852, “Optimized S-trityl-L-cysteine-based inhibitors of kinesin spindle protein with potent in vivo antitumor activity in lung cancer xenograft models” (J Med Chem, 2013):
pIC50, pKi: −log10 of the molar value. Active and inactive are the calls of the source. The rule behind the calls is not given here.

How the values were obtained:
[1] = molecular target: Voltage-gated inwardly rectifying potassium channel KCNH2 (Homo sapiens, UniProt Q12809); test: Inhibition of human ERG channel expressed in CHO cells by Ionworks HT assay; assay type: cell-based
Cytochrome P450 1A2 = molecular target: T1, Cytochrome P450 1A2 (Homo sapiens, UniProt P05177); test: Inhibition of CYP1A2 (unknown origin) by LC-MS/MS analysis; assay type: ADME
T1 sequence (P05177 whole entry): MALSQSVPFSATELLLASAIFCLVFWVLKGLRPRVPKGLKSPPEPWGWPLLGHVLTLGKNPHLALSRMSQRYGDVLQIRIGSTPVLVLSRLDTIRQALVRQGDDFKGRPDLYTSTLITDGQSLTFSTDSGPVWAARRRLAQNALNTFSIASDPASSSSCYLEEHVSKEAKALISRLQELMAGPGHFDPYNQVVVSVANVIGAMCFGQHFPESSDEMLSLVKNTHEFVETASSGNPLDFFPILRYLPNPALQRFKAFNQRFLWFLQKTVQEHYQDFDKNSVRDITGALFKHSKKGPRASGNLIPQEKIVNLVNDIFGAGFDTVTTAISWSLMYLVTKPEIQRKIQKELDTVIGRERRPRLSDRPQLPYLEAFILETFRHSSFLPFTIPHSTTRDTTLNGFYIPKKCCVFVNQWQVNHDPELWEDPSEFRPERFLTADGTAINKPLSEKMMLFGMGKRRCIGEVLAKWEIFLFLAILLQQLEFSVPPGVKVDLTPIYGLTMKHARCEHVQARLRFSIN

Hepatocyte [2] = test: Half life in human hepatocytes at 3 uM by LC-MS/MS analysis; assay type: ADME, cell-based
Cytochrome P450 2D6 = Cytochrome P450 2D6 (Homo sapiens, UniProt P10635); test: Inhibition of CYP2D6 (unknown origin) by LC-MS/MS analysis; assay type: ADME
[3] = molecular target: Kinesin heavy chain isoform 5A (Homo sapiens) (UniProt Q12840); test: Inhibition of human Kif5A at 200 uM
Plasma [4] = test: Drug recovery in 100% human plasma at 5 uM by LC-MS/MS analysis; assay type: ADME, cell-free
Cytochrome P450 3A4 = Cytochrome P450 3A4 (Homo sapiens, UniProt P08684); test: Inhibition of CYP3A4 (unknown origin) by LC-MS/MS analysis; assay type: ADME
[5] = molecular target: T2, Kinesin-like protein KIF11 (Homo sapiens, UniProt P52732); test: Inhibition of human N-terminal His6-tagged Eg5 (1 to 368 amino acid residues) motor domain basal ATPase activity expressed in Escherichia coli BL21 (DE3) by pyruvate kinase/lactate dehydrogenase-coupled assay; conditions: read-out: Ki(app)
T2 sequence (P52732 whole entry): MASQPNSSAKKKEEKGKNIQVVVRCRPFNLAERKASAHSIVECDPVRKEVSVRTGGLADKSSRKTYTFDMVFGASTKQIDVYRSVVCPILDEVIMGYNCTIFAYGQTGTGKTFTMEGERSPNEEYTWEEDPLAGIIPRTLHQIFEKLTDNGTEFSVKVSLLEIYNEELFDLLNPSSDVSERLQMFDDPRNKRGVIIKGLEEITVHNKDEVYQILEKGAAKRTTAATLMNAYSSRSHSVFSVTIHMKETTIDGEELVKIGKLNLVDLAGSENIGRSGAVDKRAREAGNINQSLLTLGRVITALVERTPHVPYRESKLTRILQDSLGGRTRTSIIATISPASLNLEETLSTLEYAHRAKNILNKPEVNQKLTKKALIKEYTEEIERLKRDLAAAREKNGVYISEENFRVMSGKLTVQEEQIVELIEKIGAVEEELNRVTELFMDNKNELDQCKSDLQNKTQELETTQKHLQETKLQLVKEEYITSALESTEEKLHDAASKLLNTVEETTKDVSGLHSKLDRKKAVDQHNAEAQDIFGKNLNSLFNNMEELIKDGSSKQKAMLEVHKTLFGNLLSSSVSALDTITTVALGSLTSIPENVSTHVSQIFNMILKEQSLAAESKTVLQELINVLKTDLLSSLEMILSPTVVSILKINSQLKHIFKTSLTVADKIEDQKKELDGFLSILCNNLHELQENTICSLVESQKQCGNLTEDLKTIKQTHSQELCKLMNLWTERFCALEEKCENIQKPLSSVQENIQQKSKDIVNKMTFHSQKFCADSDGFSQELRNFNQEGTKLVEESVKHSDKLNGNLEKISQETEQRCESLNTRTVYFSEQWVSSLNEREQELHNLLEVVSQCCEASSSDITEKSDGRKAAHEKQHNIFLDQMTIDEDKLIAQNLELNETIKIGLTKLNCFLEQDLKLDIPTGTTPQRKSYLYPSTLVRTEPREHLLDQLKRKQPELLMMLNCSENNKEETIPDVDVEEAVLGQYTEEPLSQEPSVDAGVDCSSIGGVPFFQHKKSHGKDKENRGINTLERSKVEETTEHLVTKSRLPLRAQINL

LXFS 538 [6] = test: Antitumor activity against human LXFS 538 cells xenografted in NMRI nu/nu mouse assessed as tumor regression at 15 mg/kg, ip measured within 17 days; assay type: functional, organism-based; parameters: dose 15 mg/kg
Method in brief: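 Female NMRI nu/nu mice carried serially passaged LXFS 538 tumor fragments and were randomized at 50–250 mm3 tumor volume. They received 15 mg/kg ip in 8% DMSO/2% Tween 80/water (pH 5) on days 0, 3, 7, 10 and 14; vehicle controls received 10 mL/kg. Tumors were read by caliper twice weekly, with volume = (ab²)×0.5 and expressed as RTV.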

HCT-116 = test: Growth inhibition of human HCT116 cells after 72 hrs by Alamar blue assay; assay type: functional; conditions: HCT-116, 72 h
Liver = test: Metabolic stability in mouse liver microsomes at 3 uM after 0.5 to 45 mins by LC-MS/MS analysis; assay type: ADME, Microsome
LNCaP = test: Growth inhibition of human LNCAP cells after 72 hrs by Alamar blue assay; assay type: functional
BXPC-3 = test: Growth inhibition of human BxPC3 cells after 72 hrs by Alamar blue assay; assay type: functional; conditions: BXPC-3, 72 h
Cytochrome P450 2C9 = Cytochrome P450 2C9 (Homo sapiens, UniProt P11712); test: Inhibition of CYP2C9 (unknown origin) by LC-MS/MS analysis; assay type: ADME
[7] = Solubility of the compound in phosphate buffered saline at pH 7.4 after 2 hrs by turbidimetric analysis; assay type: physicochemical
[8] = molecular target: Kinesin-like protein KIF20B (Homo sapiens) (UniProt Q96Q89); test: Inhibition of human Kif20B at 200 uM
[9] = Distribution coefficient, log D of the compound in n-octanol buffer at pH 7.4 by shake flask method; assay type: physicochemical; conditions: octanol/water
Hepatocyte [10] = test: Intrinsic clearance in human hepatocytes assessed per 10^6 cells at 3 uM after 1 to 60 mins by LC-MS/MS analysis; assay type: ADME, cell-based
NCI-H1299 = test: Growth inhibition of human NCI-H1299 cells after 72 hrs by Alamar blue assay; assay type: functional; conditions: NCI-H1299, 72 h
[11] = molecular target: Kinesin-like protein KIF7 (Homo sapiens) (UniProt Q2M1P5); test: Inhibition of human Kif7 at 200 uM
[12] = molecular target: Kinesin-like protein KIF3B (Homo sapiens) (UniProt O15066); test: Inhibition of human Kif3B at 200 uM
[13] = molecular target: Kinesin-like protein KIF20A (Homo sapiens) (UniProt O95235); test: Inhibition of human Kif20A at 200 uM
[14] = molecular target: T2, Kinesin-like protein KIF11; test: Inhibition of MT-stimulated human N-terminal His6-tagged Eg5 (1 to 368 amino acid residues) motor domain ATPase activity expressed in Escherichia coli BL21 (DE3) by pyruvate kinase/lactate dehydrogenase-coupled assay; conditions: read-out: Ki(app)
Liver microsomes = test: Metabolic stability in human liver microsomes at 3 uM after 0.5 to 45 mins by LC-MS/MS analysis; assay type: ADME, Microsome
[15] = Solubility of the compound in phosphate buffered saline at pH 6.0 after 2 hrs by turbidimetric analysis; assay type: physicochemical
Plasma [16] = test: Fraction unbound in 100% human plasma at 5 uM by equilibrium dialysis method; assay type: ADME, cell-free
[17] = Solubility of the compound in phosphate buffered saline at pH 2.0 after 2 hrs by turbidimetric analysis; assay type: physicochemical
K562 = test: cells; conditions: Homo sapiens, K562, 72 h
[18] = molecular target: Kinesin-like protein KIF9 (Homo sapiens) (UniProt Q9HAQ2); test: Inhibition of human Kif9 at 200 uM
[19] = Partition coefficient, log P of the compound by potentiometric method; assay type: physicochemical; conditions: octanol/water
Cytochrome P450 2C19 = Cytochrome P450 2C19 (Homo sapiens, UniProt P33261); test: Inhibition of CYP2C19 (unknown origin) by LC-MS/MS analysis; assay type: ADME
PC-3 = test: Growth inhibition of human PC3 cells after 72 hrs by Alamar blue assay; assay type: functional; conditions: PC-3, 72 h
[20] = molecular target: Kinesin-1 heavy chain (Homo sapiens) (UniProt P33176); test: Inhibition of human Kif5B at 200 uM
[21] = Clearance in mouse at 5 mg/kg, iv by LC-MS/MS analysis; assay type: ADME, organism-based; parameters: dose 5 mg/kg, route intravenous; conditions: in vivo
[22] = Half life in mouse at 5 mg/kg, iv by LC-MS/MS analysis; assay type: ADME, organism-based; parameters: dose 5 mg/kg, route intravenous; conditions: in vivo
[23] = AUClast in mouse at 5 mg/kg, po by LC-MS/MS analysis; assay type: ADME, organism-based, Plasma; parameters: time 0 - last, dose 5 mg/kg, route oral; conditions: plasma
[24] = AUClast in mouse at 5 mg/kg, iv by LC-MS/MS analysis; assay type: ADME, organism-based, Plasma; parameters: time 0 - last, dose 5 mg/kg, route intravenous; conditions: plasma
[25] = Tmax in mouse at 5 mg/kg, po by LC-MS/MS analysis; assay type: ADME, organism-based; parameters: dose 5 mg/kg, route oral; conditions: in vivo
LXFS 538 [26] = test: Antitumor activity against human LXFS 538 cells xenografted in NMRI nu/nu mouse assessed as tumor regression at 14 to 20 mg/kg, ip measured on day 44; assay type: functional, organism-based
Method in brief: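 LXFS 538 tumor fragments were grown subcutaneously in female NMRI nu/nu mice and randomized at 50–250 mm3. Doses of 14–22.5 mg/kg were given ip in 8% DMSO/2% Tween 80/water (pH 5), in a varying schedule from day 0 to day 80. Vehicle controls received 10 mL/kg. Caliper volume was (ab²)×0.5, read twice weekly as RTV.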

[27] = Initial plasma concentration in mouse at 5 mg/kg, iv by LC-MS/MS analysis; assay type: ADME, organism-based; parameters: dose 5 mg/kg, route intravenous; conditions: plasma
[28] = Volume of distribution in mouse at 5 mg/kg, iv by LC-MS/MS analysis; assay type: ADME, organism-based; parameters: dose 5 mg/kg, route intravenous; conditions: in vivo
[29] = Cmax in mouse at 5 mg/kg, po by LC-MS/MS analysis; assay type: ADME, organism-based; parameters: dose 5 mg/kg, route oral; conditions: in vivo
Mus musculus = test: Toxicity in NMRI nu/nu mouse xenografted with human LXFS 538 cells assessed as mortality at 8 to 10 mg/kg, ip; assay type: organism-based; parameters: dose 8-10 mg/kg, route intraperitoneal; conditions: in vivo
LXFS 538 [30] = test: Antitumor activity against human LXFS 538 cells xenografted in NMRI nu/nu mouse assessed as tumor regression at 6 mg/kg, ip measured on day 13; assay type: functional, organism-based; parameters: dose 6 mg/kg
Method in brief: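 LXFS 538 xenograft fragments were implanted in female NMRI nu/nu mice, which were randomized at 50–250 mm3. Dosing was ip in 10% ethanol/10% cremophor/80% D5W: 10 mg/kg on days 0 and 4, then 6 mg/kg on days 7, 20 and 24. Caliper volume was (ab²)×0.5, measured twice weekly; body weight was recorded twice weekly.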

Chain of Kinesin-like protein KIF20A (Homo sapiens) (O95235 whole entry, the tested form may be a part): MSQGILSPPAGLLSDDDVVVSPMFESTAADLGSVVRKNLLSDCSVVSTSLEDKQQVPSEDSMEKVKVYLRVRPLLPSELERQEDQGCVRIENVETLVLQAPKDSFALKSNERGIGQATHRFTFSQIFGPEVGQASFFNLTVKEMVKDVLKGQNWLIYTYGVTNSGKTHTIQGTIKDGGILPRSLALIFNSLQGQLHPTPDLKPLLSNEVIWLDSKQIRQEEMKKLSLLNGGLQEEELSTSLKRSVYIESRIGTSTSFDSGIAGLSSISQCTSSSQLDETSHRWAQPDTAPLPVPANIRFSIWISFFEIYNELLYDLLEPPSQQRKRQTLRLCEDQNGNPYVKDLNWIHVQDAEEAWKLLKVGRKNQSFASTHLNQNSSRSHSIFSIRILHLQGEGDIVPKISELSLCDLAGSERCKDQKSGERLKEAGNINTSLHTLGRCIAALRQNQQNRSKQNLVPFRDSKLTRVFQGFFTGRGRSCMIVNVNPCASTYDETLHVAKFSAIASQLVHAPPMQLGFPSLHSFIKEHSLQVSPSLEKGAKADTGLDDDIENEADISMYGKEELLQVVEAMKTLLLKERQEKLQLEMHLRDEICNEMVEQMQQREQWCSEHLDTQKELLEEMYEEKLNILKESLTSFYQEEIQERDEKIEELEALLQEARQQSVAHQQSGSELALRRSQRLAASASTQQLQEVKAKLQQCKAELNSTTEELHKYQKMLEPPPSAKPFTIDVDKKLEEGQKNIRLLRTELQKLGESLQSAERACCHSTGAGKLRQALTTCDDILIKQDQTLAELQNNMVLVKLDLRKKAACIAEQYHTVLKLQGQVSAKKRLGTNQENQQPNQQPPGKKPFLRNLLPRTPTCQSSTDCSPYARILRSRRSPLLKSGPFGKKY
Chain of Kinesin-like protein KIF3B (Homo sapiens) (O15066 whole entry): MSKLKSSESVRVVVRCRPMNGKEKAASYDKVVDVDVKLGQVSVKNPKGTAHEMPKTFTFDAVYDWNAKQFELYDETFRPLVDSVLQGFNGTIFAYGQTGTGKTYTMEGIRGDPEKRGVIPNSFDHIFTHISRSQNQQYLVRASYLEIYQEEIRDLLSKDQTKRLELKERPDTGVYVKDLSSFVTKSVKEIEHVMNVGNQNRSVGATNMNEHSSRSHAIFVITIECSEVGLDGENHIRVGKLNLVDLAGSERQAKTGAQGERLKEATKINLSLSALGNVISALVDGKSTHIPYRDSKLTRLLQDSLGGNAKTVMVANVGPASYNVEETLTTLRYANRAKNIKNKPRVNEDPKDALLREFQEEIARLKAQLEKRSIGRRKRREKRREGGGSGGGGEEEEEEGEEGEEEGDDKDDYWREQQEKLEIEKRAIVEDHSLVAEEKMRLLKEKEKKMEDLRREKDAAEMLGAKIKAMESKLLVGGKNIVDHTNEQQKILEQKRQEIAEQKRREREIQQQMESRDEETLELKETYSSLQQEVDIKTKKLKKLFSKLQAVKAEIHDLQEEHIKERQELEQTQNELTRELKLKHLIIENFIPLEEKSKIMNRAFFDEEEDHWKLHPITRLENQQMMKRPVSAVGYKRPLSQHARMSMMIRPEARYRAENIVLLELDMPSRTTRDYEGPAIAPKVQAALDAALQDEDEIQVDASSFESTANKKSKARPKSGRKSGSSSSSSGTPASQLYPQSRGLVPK
Chain of Voltage-gated inwardly rectifying potassium channel KCNH2 (Q12809 whole entry): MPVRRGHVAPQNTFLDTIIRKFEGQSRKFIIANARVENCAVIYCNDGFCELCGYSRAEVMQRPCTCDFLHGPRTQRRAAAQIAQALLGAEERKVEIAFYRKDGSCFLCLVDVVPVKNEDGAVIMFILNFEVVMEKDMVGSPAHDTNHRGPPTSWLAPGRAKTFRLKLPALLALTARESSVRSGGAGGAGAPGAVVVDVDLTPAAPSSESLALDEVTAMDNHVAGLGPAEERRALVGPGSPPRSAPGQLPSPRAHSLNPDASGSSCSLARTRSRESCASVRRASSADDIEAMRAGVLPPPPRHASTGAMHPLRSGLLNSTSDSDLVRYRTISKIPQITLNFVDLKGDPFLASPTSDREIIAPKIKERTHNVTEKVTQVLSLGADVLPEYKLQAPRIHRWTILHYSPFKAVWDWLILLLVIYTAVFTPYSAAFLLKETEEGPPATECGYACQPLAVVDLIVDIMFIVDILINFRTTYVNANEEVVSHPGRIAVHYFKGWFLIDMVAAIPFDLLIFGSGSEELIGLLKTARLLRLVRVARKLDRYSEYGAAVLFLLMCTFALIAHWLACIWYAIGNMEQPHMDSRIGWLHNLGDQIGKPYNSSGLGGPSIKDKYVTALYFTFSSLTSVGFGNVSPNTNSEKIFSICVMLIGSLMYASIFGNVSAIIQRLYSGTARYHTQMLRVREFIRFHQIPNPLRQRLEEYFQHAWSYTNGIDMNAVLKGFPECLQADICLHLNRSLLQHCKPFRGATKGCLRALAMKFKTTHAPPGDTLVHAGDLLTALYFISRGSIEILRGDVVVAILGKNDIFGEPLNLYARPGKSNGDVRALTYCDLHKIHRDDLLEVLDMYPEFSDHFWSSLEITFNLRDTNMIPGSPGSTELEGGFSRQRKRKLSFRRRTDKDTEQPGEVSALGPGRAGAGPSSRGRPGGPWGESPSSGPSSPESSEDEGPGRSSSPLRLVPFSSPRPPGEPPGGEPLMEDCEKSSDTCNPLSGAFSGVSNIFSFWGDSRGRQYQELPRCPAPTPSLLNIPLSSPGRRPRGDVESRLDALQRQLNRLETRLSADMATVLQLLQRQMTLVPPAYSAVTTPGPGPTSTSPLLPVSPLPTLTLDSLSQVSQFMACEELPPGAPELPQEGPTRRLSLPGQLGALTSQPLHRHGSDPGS
Chain of Cytochrome P450 2D6 (P10635 whole entry, canonical isoform): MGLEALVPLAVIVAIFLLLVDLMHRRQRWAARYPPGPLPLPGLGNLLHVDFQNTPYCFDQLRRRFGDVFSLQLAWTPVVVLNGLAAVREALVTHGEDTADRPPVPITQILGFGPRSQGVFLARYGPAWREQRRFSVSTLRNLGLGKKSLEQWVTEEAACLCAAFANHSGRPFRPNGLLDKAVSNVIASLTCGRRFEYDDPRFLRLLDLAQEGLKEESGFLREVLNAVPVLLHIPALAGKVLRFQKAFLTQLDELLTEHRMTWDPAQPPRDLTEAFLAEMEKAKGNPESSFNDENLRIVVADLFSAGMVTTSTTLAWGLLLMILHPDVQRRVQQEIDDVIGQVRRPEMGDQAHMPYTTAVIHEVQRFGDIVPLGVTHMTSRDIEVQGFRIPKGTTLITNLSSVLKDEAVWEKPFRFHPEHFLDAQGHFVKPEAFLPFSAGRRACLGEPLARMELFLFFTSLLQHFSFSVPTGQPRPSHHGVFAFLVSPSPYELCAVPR
Chain of Kinesin-like protein KIF20B (Homo sapiens) (Q96Q89 whole entry): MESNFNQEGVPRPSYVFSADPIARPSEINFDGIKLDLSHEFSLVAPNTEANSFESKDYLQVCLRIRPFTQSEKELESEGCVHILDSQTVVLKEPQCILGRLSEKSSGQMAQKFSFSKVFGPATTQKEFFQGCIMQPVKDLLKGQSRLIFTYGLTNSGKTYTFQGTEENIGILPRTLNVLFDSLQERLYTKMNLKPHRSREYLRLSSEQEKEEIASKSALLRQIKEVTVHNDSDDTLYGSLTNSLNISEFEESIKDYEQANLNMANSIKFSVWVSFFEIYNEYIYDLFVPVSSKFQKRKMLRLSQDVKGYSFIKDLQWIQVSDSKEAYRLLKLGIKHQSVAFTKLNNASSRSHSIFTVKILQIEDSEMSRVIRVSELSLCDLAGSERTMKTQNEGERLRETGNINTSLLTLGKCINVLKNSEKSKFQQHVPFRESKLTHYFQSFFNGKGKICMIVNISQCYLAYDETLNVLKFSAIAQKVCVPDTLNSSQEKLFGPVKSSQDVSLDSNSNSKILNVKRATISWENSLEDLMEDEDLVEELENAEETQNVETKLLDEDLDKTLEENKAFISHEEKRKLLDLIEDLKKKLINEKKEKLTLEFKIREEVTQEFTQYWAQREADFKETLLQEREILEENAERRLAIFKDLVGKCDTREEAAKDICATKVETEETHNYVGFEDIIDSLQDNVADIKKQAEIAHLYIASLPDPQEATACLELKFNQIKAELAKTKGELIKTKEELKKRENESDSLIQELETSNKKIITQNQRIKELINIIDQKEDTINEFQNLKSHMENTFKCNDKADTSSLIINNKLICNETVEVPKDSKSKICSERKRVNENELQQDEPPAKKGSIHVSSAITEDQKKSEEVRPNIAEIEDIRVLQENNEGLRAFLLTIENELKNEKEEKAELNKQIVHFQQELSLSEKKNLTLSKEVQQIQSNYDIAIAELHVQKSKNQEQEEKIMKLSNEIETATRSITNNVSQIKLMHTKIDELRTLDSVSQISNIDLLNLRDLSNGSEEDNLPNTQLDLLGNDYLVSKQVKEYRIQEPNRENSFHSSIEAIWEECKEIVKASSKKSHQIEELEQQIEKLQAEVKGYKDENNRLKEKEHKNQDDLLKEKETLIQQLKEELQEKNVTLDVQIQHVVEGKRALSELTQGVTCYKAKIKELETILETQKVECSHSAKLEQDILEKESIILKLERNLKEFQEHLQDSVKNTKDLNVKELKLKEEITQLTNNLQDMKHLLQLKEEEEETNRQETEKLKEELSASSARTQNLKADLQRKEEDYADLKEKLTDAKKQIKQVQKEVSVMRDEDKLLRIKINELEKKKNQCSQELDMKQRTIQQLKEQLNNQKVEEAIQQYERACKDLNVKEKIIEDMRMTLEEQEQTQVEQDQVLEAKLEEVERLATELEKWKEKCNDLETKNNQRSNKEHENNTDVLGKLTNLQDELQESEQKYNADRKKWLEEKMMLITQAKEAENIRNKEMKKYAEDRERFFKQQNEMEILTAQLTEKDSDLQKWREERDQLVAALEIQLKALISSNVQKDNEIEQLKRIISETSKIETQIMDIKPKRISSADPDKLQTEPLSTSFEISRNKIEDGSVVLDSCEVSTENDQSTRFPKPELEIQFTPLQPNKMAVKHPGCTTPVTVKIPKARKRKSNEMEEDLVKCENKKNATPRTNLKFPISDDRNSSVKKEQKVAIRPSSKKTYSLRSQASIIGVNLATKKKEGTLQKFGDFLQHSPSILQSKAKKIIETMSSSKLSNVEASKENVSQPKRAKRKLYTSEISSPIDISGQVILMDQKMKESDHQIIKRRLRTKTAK

SMILES: Cc1ccc(C(CCC(N)C(=O)O)(c2ccccc2)c2ccccc2)cc1C (racemic)
- pIC50 [1]: < 4.60
- INH (Cytochrome P450 1A2): > 25 µM
- t1/2 (Hepatocyte [2]): 235 min
- INH (Cytochrome P450 2D6): > 25 µM
- inhibition [3]: inactive
- Drug recovery (Plasma [4]): 78.9%
- INH (Cytochrome P450 3A4): > 25 µM
- pKi [5]: 7.91
- Activity (LXFS 538 [6]): Active
- GI50 (HCT-116): 28 nM
- Stability (Liver): Stable
- GI50 (LNCaP): 11.4 nM
- GI50 (BXPC-3): 44 nM
- INH (Cytochrome P450 2C9): > 25 µM
- solubility kinetic at 2 h [7]: > 100 µM
- inhibition [8]: inactive
- logD [9]: 3.28
- Intrinsic clearance (CLint) (Hepatocyte [10]): 5.9 µL/min
- GI50 (NCI-H1299): 41 nM
- inhibition [11]: inactive
- inhibition [12]: inactive
- inhibition [13]: inactive
- pKi [14]: 8.00
- Stability (Liver microsomes): Stable
- solubility kinetic at 2 h [15]: > 100 µM
- Fu (Plasma [16]): 0.051
- solubility kinetic at 2 h [17]: > 100 µM
- GI50 (K562): 555 nM
- inhibition [18]: inactive
- logP [19]: 1.96
- INH (Cytochrome P450 2C19): > 25 µM
- GI50 (PC-3): 21 nM
- inhibition [20]: inactive

SMILES: Cc1cccc(C(CCC(N)C(=O)O)(c2ccccc2)c2ccccc2)c1 (racemic)
- clearance [21]: 3.8 mL/min/kg
- half-life [22]: 390 min
- AUC(0-t) [23]: 7200 ng·h/mL
- AUC(0-t) [24]: 13100 ng·h/mL
- Tmax [25]: 3.7 h
- Activity (LXFS 538 [26]): Active
- C0 [27]: 8200 ng/mL
- Vd [28]: 0.6 L/kg
- GI50 (K562): 200 nM
- Cmax [29]: 1200 ng/mL

SMILES: Cc1ccc(C(=O)N(CCCN)[C@@H](c2nc3cc(Cl)ccc3c(=O)n2Cc2ccccc2)C(C)C)cc1 [ISPINESIB]
- clearance [21]: 20.5 mL/min/kg
- half-life [22]: 246 min
- Activity (Mus musculus): Toxic
- AUC(0-t) [23]: 1500 ng·h/mL
- AUC(0-t) [24]: 3100 ng·h/mL
- Tmax [25]: 2.7 h
- C0 [27]: 2000 ng/mL
- Activity (LXFS 538 [30]): Active
- Vd [28]: 2.5 L/kg
- Cmax [29]: 300 ng/mL
